Measurements from ChEMBL document CHEMBL4400568, “The design of 1,4-naphthoquinone derivatives and mechanisms underlying apoptosis induction through ROS-dependent MAPK/Akt/STAT3 pathways in human lung cancer cells” (Bioorg Med Chem, 2019).
Active and inactive are the calls of the source. The rule behind the calls is not given here.

Tests used:
[1] = Cytotoxicity against HEK293A cells assessed as reduction in cell viability after 24 hrs by MTT assay; type: cell-based; settings: human, hek293-a
In short: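 Log-phase cells seeded at 1 × 10⁴ per well. Lung cancer lines (A549, NCI-H23, NCI-H460) and normal lines (IMR-90, QSG-7701, HEK-293A) each exposed to 1, 3, 10, 30 and 100 μM for 24 h. MTT (5 mg/mL stock) added for 2 h at 37°C, formazan dissolved in DMSO, absorbance read at 490 nm. Three independent experiments, mean ± SD.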

A549 [2] = assay: Induction of apoptosis in human A549 cells assessed as cell shrinkage at 3 uM by Annexin V-FITC/propidium iodide staining-based flow cytometric analysis; type: functional; settings: TDE = time-dependent effect
A549 [3] = assay: Induction of apoptosis in human A549 cells assessed as increase in cleaved PARP expression at 3 uM by Western blot analysis; type: functional, cell-based; settings: TDE = time-dependent effect
In short: (§1)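 A549 cells exposed to 3 μM for 3, 6, 12 or 24 h; where NAC is used, 10 mM NAC is added 30 min before 24 h treatment. Lysate protein (30 μg) is run on 12% SDS-PAGE, blotted to nitrocellulose, blocked in 5% milk, primary antibody overnight at 4°C, then HRP anti-IgG. β-actin loading control; densitometry; three independent experiments, mean ± SD.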

A549 [4] = assay: Induction of apoptosis in human A549 cells assessed as late apoptotic cells at 3 uM after 3 hrs by Annexin V-FITC/propidium iodide staining-based flow cytometric analysis (reference value: 4.52%); type: functional
A549 [5] = assay: Induction of apoptosis in human A549 cells assessed as early apoptotic cells at 3 uM after 6 hrs by Annexin V-FITC/propidium iodide staining-based flow cytometric analysis (reference value: 2.73%); type: functional
A549 [6] = assay: Induction of apoptosis in human A549 cells assessed as early apoptotic cells at 3 uM after 12 hrs by Annexin V-FITC/propidium iodide staining-based flow cytometric analysis (reference value: 2.73%); type: functional
A549 [7] = assay: Cell cycle arrest in human A549 cells assessed as accumulation of cells at G1 phase at 3 uM after 3 hrs by propidium iodide staining-based flow cytometric analysis (reference value: 57.65%); type: functional
A549 [8] = assay: Cell cycle arrest in human A549 cells assessed as accumulation of cells at S phase at 3 uM after 3 hrs by propidium iodide staining-based flow cytometric analysis (reference value: 13.85%); type: functional
A549 [9] = assay: Cell cycle arrest in human A549 cells assessed as accumulation of cells at G2 phase at 3 uM after 3 hrs by propidium iodide staining-based flow cytometric analysis (reference value: 24.02%); type: functional
A549 [10] = assay: Cell cycle arrest in human A549 cells assessed as accumulation of cells at G1 phase at 3 uM after 6 hrs by propidium iodide staining-based flow cytometric analysis (reference value: 57.65%); type: functional
A549 [11] = assay: Cell cycle arrest in human A549 cells assessed as accumulation of cells at G2 phase at 3 uM after 6 hrs by propidium iodide staining-based flow cytometric analysis (reference value: 24.02%); type: functional
A549 [12] = assay: Cell cycle arrest in human A549 cells assessed as accumulation of cells at S phase at 3 uM after 12 hrs by propidium iodide staining-based flow cytometric analysis (reference value: 13.85%); type: functional
[13] = target: RAC-alpha serine/threonine-protein kinase (Homo sapiens) (UniProt P31749); assay: Inhibition of AKT phosphorylation in human A549 cells at 3 uM by Western blot analysis; type: cell-based; settings: TDE = time-dependent effect
In short: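 A549 cells exposed to 3 μM for 3, 6, 12 or 24 h. Lysate protein (30 μg) run on 12% SDS-PAGE and blotted to nitrocellulose. Membranes blocked in 5% skim milk, primary antibodies at 4°C overnight, then HRP anti-IgG secondary for 1 h at room temperature. β-actin was the internal control. Bands quantified by densitometry; three independent experiments, mean ± SD.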

A549 [14] = assay: Cell cycle arrest in human A549 cells assessed as increase in p27 levels at 3 uM by Western blot analysis; type: functional, cell-based; settings: TDE = time-dependent effect; in short: as §1
[15] = target: MAP kinase p38 (Homo sapiens) (UniProt O15264+Q15759+Q16539+P53778); assay: Modulation of p38 MAPK in human A549 cells assessed as reduction in STAT3 phosphorylation measured after 24 hrs in presence of p38 inhibitor SB203580 by Western blot analysis; type: cell-based
In short: (§2)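 A549 cells pre-incubated for 30 min with 12.1 μM kinase inhibitor: SB203580 (p38), SP600125 (JNK), FR180204 (ERK) or LY10249 (Akt). Compound treatment followed for 24 h. Lysates (30 μg protein) analysed by 12% SDS-PAGE and nitrocellulose immunoblot with HRP detection. Three independent experiments, mean ± SD.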

[16] = target: T1, c-Jun N-terminal kinase, JNK (Homo sapiens) (UniProt P45983+P53779+P45984); assay: Modulation of JNK in human A549 cells assessed as decrease in STAT3 phosphorylation measured after 24 hrs in presence of JNK inhibitor SP600125 by Western blot analysis; type: cell-based; in short: as §2
A549 [17] = assay: Modulation of ERK in human A549 cells assessed as increase in cleaved caspase-3 measured after 24 hrs in presence of ERK inhibitor-FR180204 by Western blot analysis; type: cell-based; in short: as §2
[18] = target: RAC-alpha serine/threonine-protein kinase (Homo sapiens) (UniProt P31749); assay: Modulation of AKT in human A549 cells assessed as increase in p27 levels measured after 24 hrs in presence of Akt inhibitor-LY10249 by Western blot analysis; type: cell-based; in short: as §2
A549 [19] = assay: Induction of ROS generation in human A549 cells assessed as intracellular ROS level at 3 uM after 3 hrs by DCFH-DA staining-based flow cytometric analysis (reference value: 51.8%); type: functional
In short: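 A549 cells loaded with DCFH-DA (10 μM per legend) for 30 min, then exposed to 3 μM at 37°C for 3, 6, 12 or 24 h. After two PBS washes, intracellular fluorescence is quantified by flow cytometry. Three independent experiments, mean ± SD.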

A549 [20] = assay: Inhibition of ERK phosphorylation in human A549 cells at 3 uM after 24 hrs in presence of NAC by Western blot analysis; type: cell-based
In short: (§3)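 A549 cells pretreated with 10 mM NAC for 30 min, then exposed to compound for 24 h. Lysate protein (30 μg) resolved on 12% SDS-PAGE and transferred to nitrocellulose. Probed with primary antibodies overnight at 4°C, then HRP secondary. Band densities from three independent experiments, mean ± SD.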

[21] = target: RAC-alpha serine/threonine-protein kinase (Homo sapiens) (UniProt P31749); assay: Inhibition of AKT phosphorylation in human A549 cells at 3 uM measured after 24 hrs in presence of NAC by Western blot analysis; type: cell-based; in short: as §3
[22] = target: T1, c-Jun N-terminal kinase, JNK (Homo sapiens); assay: Activation of JNK phosphorylation in human A549 cells at 3 uM after 24 hrs in presence of NAC by Western blot analysis; type: cell-based; in short: as §1
A549 [23] = assay: Induction of apoptosis in human A549 cells assessed as increase in cleaved caspase-3 at 3 uM measured after 24 hrs in presence of NAC by Western blot analysis; type: functional, cell-based; in short: as §1
A549 [24] = assay: Induction of apoptosis in human A549 cells assessed as increase in cleaved PARP at 3 uM measured after 24 hrs in presence of NAC by Western blot analysis; type: functional, cell-based; in short: as §1
A549 [25] = assay: Induction of apoptosis in human A549 cells assessed as apoptotic morphological changes at 3 uM by Annexin V-FITC/propidium iodide staining-based flow cytometric analysis; type: functional, cell-based; settings: TDE = time-dependent effect

Chain of RAC-alpha serine/threonine-protein kinase (Homo sapiens) (P31749 whole entry): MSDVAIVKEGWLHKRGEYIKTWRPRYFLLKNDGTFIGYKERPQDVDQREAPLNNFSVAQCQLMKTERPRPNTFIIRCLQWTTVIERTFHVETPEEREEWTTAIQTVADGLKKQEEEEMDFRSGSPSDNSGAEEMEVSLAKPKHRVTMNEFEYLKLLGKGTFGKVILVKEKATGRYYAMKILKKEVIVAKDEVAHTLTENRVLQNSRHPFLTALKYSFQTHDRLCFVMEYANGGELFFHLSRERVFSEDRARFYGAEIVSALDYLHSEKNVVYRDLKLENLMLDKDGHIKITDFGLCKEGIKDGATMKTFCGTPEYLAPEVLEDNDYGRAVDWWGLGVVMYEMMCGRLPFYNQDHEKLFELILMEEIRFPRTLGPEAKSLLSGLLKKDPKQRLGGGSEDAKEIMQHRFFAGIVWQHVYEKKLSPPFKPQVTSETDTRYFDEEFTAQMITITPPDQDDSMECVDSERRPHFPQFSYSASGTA

Row | Structure (SMILES) | Activity [1] | Activity (A549 [2]) | Activity (A549 [3]) | Activity (A549 [4]) [%] | Activity (A549 [5]) [%] | Activity (A549 [6]) [%] | Activity (A549 [7]) [%] | Activity (A549 [8]) [%] | Activity (A549 [9]) [%] | Activity (A549 [10]) [%] | Activity (A549 [11]) [%] | Activity (A549 [12]) [%] | inhibition [13] | Activity (A549 [14]) | Activity [15] | Activity [16] | Activity (A549 [17]) | Activity [18] | Activity (A549 [19]) [%] | inhibition (A549 [20]) | other results
1 | CCCCCCCCCS(=O)(=O)C12OC1C(=O)c1c(OC)ccc(OC)c1C2=O (stereo not given) | Non-Toxic | Tde | Tde | 5.43 | 14.47 | 16.92 | 61.21 | 9.45 | 26.58 | 65.95 | 22.02 | 7.18 | Tde | Tde | inactive | inactive | Active | Active | 52.52 | inactive | inhibition [21]: inactive; Activity [22]: inactive; Activity (A549 [23]): inactive; Activity (A549 [24]): inactive; Activity (A549 [25]): Tde
2 | CCCS(=O)(=O)C12OC1C(=O)c1c(OC)ccc(OC)c1C2=O (stereo not given) | Non-Toxic | Tde | Tde | 5.11 | 16.31 | 35.37 | 60.85 | 11.61 | 23.47 | 66.13 | 18.26 | 9.06 | Tde | Tde | inactive | inactive | Active | Active | 57.9 | inactive | inhibition [21]: inactive; Activity [22]: inactive; Activity (A549 [23]): inactive; Activity (A549 [24]): inactive; Activity (A549 [25]): Tde
